In ChEMBL document CHEMBL1139556, “Synthesis and biological evaluation of gemcitabine-lipid conjugate (NEO6002)” (Bioorg Med Chem Lett, 2005):

Assays:
[1] = Ability (27 umol/kg) tested on mortality of non-diseased CD2F1 mice at day 8 (n=8); assay type: ADME; conditions: CD2F1, mouse, in vivo
Outline: (§1)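 Multiple-dose toxicity in non-diseased CD2F1 mice. Five or six daily doses given (schedule days 1–5 or 1–6). Mortality recorded, reported as % mortality at day 8.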

Cell line [2] = assay: Ability (9 umol/kg) tested for inhibition of BxPC-3 human pancreatic tumor growth (n=8); assay type: functional
Outline: (§2)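 BxPC-3 human pancreatic tumour cells (5 × 10⁶) implanted subcutaneously in SCID mice. At 80–160 mm³, tumours randomised into groups. Dosing on days 1, 7, 15, 22, 26, 29 and 33, with an equal-volume vehicle control group. Tumour volume measured by Vernier calipers, followed up to 50 days. % growth = 100 × (Vt/V0), where V0 is the volume on the first treatment day.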

Cell line [3] = assay: Ability (18 umol/kg) tested for inhibition of BxPC-3 human pancreatic tumor growth (n=8); assay type: functional; outline: as §2
[4] = Ability (36 umol/kg) tested on mortality of non-diseased CD2F1 mice at day 8 (n=8); assay type: ADME; conditions: CD2F1, mouse, in vivo; outline: as §1
[5] = Ability (18 umol/kg) tested on mortality of non-diseased CD2F1 mice at day 8 (n=8); assay type: ADME; conditions: CD2F1, mouse, in vivo; outline: as §1
Cell line [6] = assay: Ability (36 umol/kg) tested for inhibition of BxPC-3 human pancreatic tumor growth (n=8); assay type: functional; outline: as §2

Nc1ccn([C@@H]2O[C@H](CO)[C@@H](O)C2(F)F)c(=O)n1 [GEMCITABINE]
mortality at 8 day [1]: 100% | Growth (Cell line [2]): 1942% | Growth (Cell line [3]): 2007% | mortality at 8 day [4]: 100% | mortality at 8 day [5]: 0%

CCCCCCOCC(COP(=O)(OC)OCC(COP(=O)(OC)OCC(COCCCCCC)OCCCCCC)OC(=O)CCC(=O)OC[C@H]1O[C@@H](n2ccc(N)nc2=O)C(F)(F)[C@@H]1O)OCCCCCC (stereo partly drawn)
Growth (Cell line [2]): 1387% | Growth (Cell line [3]): 1393% | Growth (Cell line [6]): 1022%
